{
  "source": "ChEMBL document CHEMBL1142419",
  "about": "“Antimycobacterial activities of novel 2-(sub)-3-fluoro/nitro-5,12-dihydro-5-oxobenzothiazolo[3,2-a]quinoline-6-carboxylic acid” (Bioorg Med Chem, 2008)",
  "data": [
    {"system": "Mycobacterium tuberculosis", "test": "Antimycobacterial activity against multidrug-resistant Mycobacterium tuberculosis by agar dilution method", "format": "functional", "procedure,_shortened": "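MIC by agar dilution on Middlebrook 7H11 agar supplemented with OADC, following an NCCLS-like procedure, run in duplicate. The MDR-TB clinical isolate was resistant to isoniazid, rifampicin, ethambutol and ofloxacin.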", "units": {"MIC": "µM"}, "values": [
      {"compound": "O=C(O)c1c(=O)c2cc(F)c(N3CCC(n4c(=O)[nH]c5cc(Cl)ccc54)CC3)cc2n2c1sc1ccccc12", "MIC": 5.56},
      {"compound": "O=C(O)c1c(=O)c2cc(F)c(N3CCC(N4CCCCC4)CC3)cc2n2c1sc1ccccc12", "MIC": 0.19},
      {"compound": "O=C(O)c1c(=O)c2cc(F)c(N3CCC4(CC3)OCCO4)cc2n2c1sc1ccccc12", "MIC": 0.86},
      {"compound": "CC(C)(C)NC(=O)C1c2ccccc2CCN1c1cc2c(cc1F)c(=O)c(C(=O)O)c1sc3ccccc3n12", "note": "(centres undefined)", "MIC": 1.43},
      {"compound": "O=C(O)c1c(=O)c2cc(F)c(N3CCN(C(=O)C4COc5ccccc5O4)CC3)cc2n2c1sc1ccccc12", "note": "(centres undefined)", "MIC": 5.59},
      {"compound": "CC(C)(C)OC(=O)NC1C2CN(c3cc4c(cc3F)c(=O)c(C(=O)O)c3sc5ccccc5n34)CC21", "note": "(centres undefined)", "MIC": 0.18},
      {"compound": "O=C(O)c1c(=O)c2cc([N+](=O)[O-])c(N3CCC4(CC3)OCCO4)cc2n2c1sc1ccccc12", "MIC": 0.39},
      {"compound": "CC(C)(C)OC(=O)NC1C2CN(c3cc4c(cc3[N+](=O)[O-])c(=O)c(C(=O)O)c3sc5ccccc5n34)CC21", "note": "(centres undefined)", "MIC": 0.73},
      {"compound": "O=C(O)c1c(=O)c2cc(F)c(N3CCN(Cc4ccc5c(c4)OCO5)CC3)cc2n2c1sc1ccccc12", "MIC": 5.89},
      {"compound": "O=C(O)c1c(=O)c2cc(F)c(N3CCN(C(c4ccccc4)c4ccc(Cl)cc4)CC3)cc2n2c1sc1ccccc12", "note": "(centres undefined)", "MIC": 0.65},
      {"compound": "CC(C)(C)NC(=O)C1c2ccccc2CCN1c1cc2c(cc1[N+](=O)[O-])c(=O)c(C(=O)O)c1sc3ccccc3n12", "note": "(centres undefined)", "MIC": 5.49},
      {"compound": "O=C(O)c1c(=O)c2cc([N+](=O)[O-])c(N3CCC(O)(c4ccc(Cl)cc4)CC3)cc2n2c1sc1ccccc12", "MIC": 2.84},
      {"compound": "O=C(O)c1c(=O)c2cc(F)c(N3CCSCC3)cc2n2c1sc1ccccc12", "MIC": 7.55},
      {"compound": "CCN(CC)C(=O)C1CCCN(c2cc3c(cc2F)c(=O)c(C(=O)O)c2sc4ccccc4n23)C1", "note": "(centres undefined)", "MIC": 0.08},
      {"compound": "Cc1onc(-c2c(F)cccc2F)c1C(=O)N1CCN(c2cc3c(cc2F)c(=O)c(C(=O)O)c2sc4ccccc4n23)CC1", "MIC": 5.06},
      {"compound": "O=C(O)c1cn2c(n1)CN(c1cc3c(cc1F)c(=O)c(C(=O)O)c1sc4ccccc4n13)CC2", "MIC": 0.39},
      {"compound": "COc1cc2c(cc1OC)CN(c1cc3c(cc1[N+](=O)[O-])c(=O)c(C(=O)O)c1sc4ccccc4n13)CC2", "MIC": 2.93},
      {"compound": "CCN(CC)C(=O)C1CCCN(c2cc3c(cc2[N+](=O)[O-])c(=O)c(C(=O)O)c2sc4ccccc4n23)C1", "note": "(centres undefined)", "MIC": 0.75},
      {"compound": "O=C(O)c1cn2c(n1)CN(c1cc3c(cc1[N+](=O)[O-])c(=O)c(C(=O)O)c1sc4ccccc4n13)CC2", "MIC": 0.77},
      {"compound": "O=C(O)c1c(=O)c2cc(F)c(N3CCC(O)(c4ccc(Cl)cc4)CC3)cc2n2c1sc1ccccc12", "MIC": 0.36},
      {"compound": "O=C(O)c1c(=O)c2cc([N+](=O)[O-])c(N3CCC(N4CCCCC4)CC3)cc2n2c1sc1ccccc12", "MIC": 1.54},
      {"compound": "COc1cc2c(cc1OC)CN(c1cc3c(cc1F)c(=O)c(C(=O)O)c1sc4ccccc4n13)CC2", "MIC": 3.09},
      {"compound": "COc1c(N2CCNC(C)C2)c(F)cc2c(=O)c(C(=O)O)cn(C3CC3)c12", "note": "(centres undefined) [GATIFLOXACIN]", "MIC": 8.34},
      {"compound": "NNC(=O)c1ccncc1", "note": "[ISONIAZID]", "MIC": 45.6}
    ]}
  ]
}
